Test results from ChEMBL document CHEMBL4330165, “Absolute Configuration of Bioactive Azaphilones from the Marine-Derived Fungus Pleosporales sp. CF09-1” (2019).
In brackets after ≈: the same amount, converted by molar mass.

Experiments:
Assay type in all cases: functional
Alternaria brassicicola = test: Antifungal activity against Alternaria brassicicola CICC 2646 after 48 hrs by broth dilution assay; settings: CICC 2646, 48 h
Outline: (§1)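 Conventional broth dilution. Fungi were grown on PDA at 28 °C for 72 h. Seed culture was diluted in PYG (peptone 1.0%, glucose 2.0%, yeast extract 1.0%) in 96-well plates. DMSO stocks (10 mg/mL) were serially diluted to in-test 0.78–100 μg/mL. Plates were incubated 48 h at 28 °C, humidified. Ketoconazole was the positive control and DMSO the negative control. MIC was the endpoint.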

Botryosphaeria dothidea = test: Antifungal activity against Botryosphaeria dothidea CICC 2678 after 48 hrs by broth dilution assay; settings: CICC 2678, 48 h; outline: as §1
Fusarium oxysporum = test: Antifungal activity against […] oxysporum CICC 41029 after 48 hrs by broth dilution assay; settings: CICC 41029, 48 h; outline: as §1
Vibrio alginolyticus = test: Antibacterial activity against Vibrio alginolyticus CICC 21664 after 48 hrs by broth dilution method; settings: CICC 21664, 48 h
Outline: (§2)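 Microbroth dilution in LB medium (peptone 10 g/L, yeast extract 5 g/L, NaCl 10 g/L). Ciprofloxacin served as positive control. MIC was read as the endpoint.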

Vibrio anguillarum = test: Antibacterial activity against Vibrio anguillarum CICC 10475 after 48 hrs by broth dilution method; outline: as §2
Vibrio parahaemolyticus = test: Antibacterial activity against Vibrio parahaemolyticus CICC 10552 after 48 hrs by broth dilution method; outline: as §2

Row | Structure (SMILES) | MIC (Alternaria brassicicola) | MIC (Botryosphaeria dothidea) | MIC (Fusarium oxysporum) | MIC (Vibrio alginolyticus) | MIC (Vibrio anguillarum) | MIC (Vibrio anguillarum; Vibrio anguillarum, CICC 10475, 48 h, read-out: MIC) | MIC (Vibrio parahaemolyticus) | MIC (Vibrio parahaemolyticus; Vibrio parahaemolyticus, CICC 10552, 48 h, read-out: MIC)
1 | C/C=C(\C)[C@H](OC(C)=O)[C@H](C)C(=O)O[C@@]1(C)C(=O)C=C2C=C(C3=C(C)CCCC3=O)OC=C2C1=O | 13 µg/mL (≈ 26.9 µM) | 13 µg/mL (≈ 26.9 µM) | 6.3 µg/mL (≈ 13.1 µM) |  |  |  |  | 
2 | C/C=C(\C)[C@H](OC(C)=O)[C@H](C)C(=O)O[C@@]1(C)C(=O)C=C2C=C(c3c(C)cccc3O)OC=C2C1=O | 6.3 µg/mL (≈ 13.1 µM) | 3.1 µg/mL (≈ 6.45 µM) | 25 µg/mL (≈ 52 µM) |  |  |  |  | 
3 | C/C=C(\C)[C@H](OC(C)=O)[C@H](C)C(=O)O[C@@]1(C)C(=O)C2=COC(C3=C(C)CCCC3=O)=CC2=C(Cl)C1=O | 1.6 µg/mL (≈ 3.09 µM) | 13 µg/mL (≈ 25.1 µM) | 1.6 µg/mL (≈ 3.09 µM) |  |  |  |  | 
4 | COC(CO)CC1=CC2=CC(=O)[C@@](C)(O)[C@@H](OC(=O)c3c(C)cc(O)cc3O)[C@@H]2CO1 (stereo in doubt; 6) |  |  |  |  | 13 µg/mL (≈ 29.9 µM) |  | 6.3 µg/mL (≈ 14.5 µM) | 
5 | O=C(O)c1cn(C2CC2)c2cc(N3CCNCC3)c(F)cc2c1=O [CIPROFLOXACIN] |  |  |  | 13 µg/mL (≈ 39.2 µM) |  | 6.3 µg/mL (≈ 19 µM) |  | 3.1 µg/mL (≈ 9.36 µM)
6 | CC(=O)N1CCN(c2ccc(OCC3COC(Cn4ccnc4)(c4ccc(Cl)cc4Cl)O3)cc2)CC1 (configuration not stated) [KETOCONAZOLE] | 3.1 µg/mL (≈ 5.83 µM) | 3.1 µg/mL (≈ 5.83 µM) | 6.3 µg/mL (≈ 11.9 µM) |  |  |  |  | 

Now from value to molecule, other results behind:

Row | MIC (Alternaria brassicicola) | MIC (Botryosphaeria dothidea) | MIC (Fusarium oxysporum) | MIC (Vibrio alginolyticus) | MIC (Vibrio anguillarum) | MIC (Vibrio anguillarum; Vibrio anguillarum, CICC 10475, 48 h, read-out: MIC) | Structure (SMILES) | MIC (Vibrio parahaemolyticus) | MIC (Vibrio parahaemolyticus; Vibrio parahaemolyticus, CICC 10552, 48 h, read-out: MIC)
7 | > 50 µg/mL | > 50 µg/mL | > 50 µg/mL | 25 µg/mL (≈ 57.5 µM) |  |  | CO[C@@H]1CO[C@@]2(CC3=CC(=O)[C@@](C)(O)[C@@H](OC(=O)c4c(C)cc(O)cc4O)[C@@H]3CO2)C1 |  | 
8 | > 50 µg/mL | > 50 µg/mL | > 50 µg/mL | 25 µg/mL (≈ 57.5 µM) |  |  | CO[C@H]1CO[C@@]2(CC3=CC(=O)[C@@](C)(O)[C@@H](OC(=O)c4c(C)cc(O)cc4O)[C@@H]3CO2)C1 |  | 
9 |  |  |  |  | 6.3 µg/mL (≈ 14.5 µM) |  | COC(CO)CC1=CC2=CC(=O)[C@@](C)(O)[C@@H](OC(=O)c3c(C)cc(O)cc3O)[C@@H]2CO1 (stereo in doubt; 7) | 25 µg/mL (≈ 57.5 µM) | 
